Keap1 Nrf2 FP: disrupts human Keap1 binding to Nrf2 peptide; Q14145; Keap1 Kelch-Nrf2 peptide fluorescence polarization, 1536-well; inhibition, % at 9.4 µM; 340,000 compounds, 0.15% hits; in the data active = inhibition above about 12%;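 note: human Keap1 Kelch domain with fluorescein labeled Nrf2 9mer peptide probe; higher means more block of Keap1 binding to Nrf2 peptide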
C-LANA FP: blocks KSHV LANA C-terminal domain binding to DNA; MBP-C-LANA/FAM-LBS DNA binding, fluorescence polarization; inhibition, % at 9 µM; 340,000 compounds, 0.078% hits;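 active = highest replicate inhibition at or above 60% at 9 µM, even if other replicates fall short; inactive = all replicates below 60% inhibition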
A3A deaminase: blocks human APOBEC3A ssDNA deamination. inhibition, % at 20 µM. P31941. 330,000 compounds, 0.41% hits. recombinant A3A, FAM/TAMRA ssDNA deamination fluorescence. AID 493011;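 active = at least 40% inhibition at 20 µM here, with at most 30% in a related deaminase screen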
Target sequence (P31941 whole entry, looked up): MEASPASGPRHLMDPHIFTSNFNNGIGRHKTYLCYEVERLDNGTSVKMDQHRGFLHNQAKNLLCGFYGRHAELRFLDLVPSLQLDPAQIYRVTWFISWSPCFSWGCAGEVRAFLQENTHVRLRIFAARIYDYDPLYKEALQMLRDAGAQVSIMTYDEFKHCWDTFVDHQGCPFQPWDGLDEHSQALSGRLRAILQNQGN
A3G deaminase: inhibitors of human APOBEC3G DNA deaminase. 330,000 compounds, 0.28% hits. AID 493012. recombinant A3G, ssDNA deamination FAM/TAMRA fluorescence. inhibition, % at 20 µM;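 active = inhibition of at least 40% at 20 µM, with no more than 30% in the related APOBEC3A deaminase screen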
Target sequence (Q9HC16 whole entry, looked up): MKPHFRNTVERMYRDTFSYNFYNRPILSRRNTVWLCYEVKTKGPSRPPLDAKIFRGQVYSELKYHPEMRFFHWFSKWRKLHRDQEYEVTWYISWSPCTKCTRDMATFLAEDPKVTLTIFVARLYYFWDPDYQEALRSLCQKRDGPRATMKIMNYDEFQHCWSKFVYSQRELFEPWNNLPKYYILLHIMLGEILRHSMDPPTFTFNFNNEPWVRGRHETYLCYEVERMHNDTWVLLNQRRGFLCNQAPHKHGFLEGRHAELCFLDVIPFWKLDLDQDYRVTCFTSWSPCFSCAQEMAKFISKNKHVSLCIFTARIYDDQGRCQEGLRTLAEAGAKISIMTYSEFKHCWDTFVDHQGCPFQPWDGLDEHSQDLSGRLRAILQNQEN
CAL PDZ FP-1: blocks peptide binding to the human CAL PDZ domain; AID 602252; purified CAL PDZ, TMR-peptide fluorescence polarization, 1 h; 300,000 compounds, 0.92% hits; Q9HD26; inhibition, % at 24.9 µM;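 active = mean inhibition of at least 30% with at least half of replicates also reaching 30%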
CAL PDZ FP-2: blocks peptide binding to human CAL PDZ domain | inhibition, % at 20 µM | 330,000 compounds, 0.02% hits | purified CAL PDZ, TMR-peptide fluorescence polarization, 1 h;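 active = highest replicate inhibition of at least 40%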
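Read-out basis: mP drop reported as inhibition | Assay system: Tagged CAL PDZ protein CerCALP, purified | Benchmarks: Unlabelled peptide for full inhibition, DMSO wells as neutral | Schedule: 1 h incubation at room temperature before polarization reading | Buffer or medium: Sodium phosphate/NaCl buffer pH 7.4 with TCEP, IgG, Thesit | Doses: Single point, 20 µM | Measured by: Fluorescence polarization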
Large screens that a line does not name were inactive. An excerpt weighted towards active compounds, which were near 1.7% of everything screened.

CCCc1cc(CNC(=O)C2CCC(=O)N(CCc3cccc(F)c3)C2)on1 (centres undefined)	CAL PDZ FP-1 35.4
Cc1cccc(C)c1NC(=O)NC1(C(=O)N2CCCC2)CCCCC1	none
CCN(CC)CCNC(=O)C(=O)NCC1OCCN1S(=O)(=O)c1cccs1 (centres undefined)	none
Cc1noc(C)c1COc1ccc(C(=O)N2CCC(C(N)=O)CC2)cc1	none
CCOc1ccc2nc(SCC(=O)c3ccc(O)cc3O)sc2c1	CAL PDZ FP-1 36.1 (no result: CAL PDZ FP-2)
Cc1c(Cl)c([N+](=O)[O-])nn1CC(=O)Nc1c(C)n(C)n(-c2ccccc2)c1=O	CAL PDZ FP-1 53.3
Cc1c(NC(=O)CN2C(=O)c3ccc([N+](=O)[O-])cc3C2=O)c(=O)n(-c2ccccc2)n1C	CAL PDZ FP-1 55.4
CC(=O)NCCNC(=O)c1oc2ccccc2c1CSc1ncn[nH]1	CAL PDZ FP-1 71.9
COc1cccc(NC(=O)CN(C)CC(=O)Nc2cccc(C(F)(F)F)c2)c1	none
O=C(Nc1cccc(Br)c1)C1CCCC1	none (no result: Keap1 Nrf2 FP, C-LANA FP, CAL PDZ FP-1, CAL PDZ FP-2)
COc1ccc(C(=O)NC2CCN(Cc3c(F)cccc3Cl)CC2)cc1OC	none
CC(C)(C)N(Cc1ccccc1)C(=O)c1cccs1	none
CCOC(=O)c1c(-c2ccccc2)oc2cc(CN(C)C)c(O)c(CN(C)C)c12	none (no result: CAL PDZ FP-1)
CCn1ccnc1CN(C)Cc1c(C(=O)N2CCCCCCC2)nc2ccc(Cl)cn12	none
CCOC(=O)c1c(C)[nH]c(C(=O)OCC(=O)Nc2cc(C)c(Cl)cc2OC)c1C	CAL PDZ FP-1 37.0
O=C(CCCc1c[nH]c2ccccc12)NCc1ccccc1C(F)(F)F	none
COC(=O)C1CCN(C(=O)C2CCC(=O)N(CCCc3ccccc3)C2)CC1 (centres undefined)	CAL PDZ FP-1 68.8
O=C(c1cccc(S(=O)(=O)N2CCN(c3ccccc3)CC2)c1)N1CCN(c2ccccc2O)CC1	none
COc1ccc(C(=O)O)cc1S(N)(=O)=O	CAL PDZ FP-1 32.4
O=C(NNC(=O)C1CCC1)c1cccc(Cl)c1	none
CCOc1ccc(C(C(=O)NCC2CCCO2)N(Cc2ccccc2)C(=O)c2snc(C(N)=O)c2N)cc1 (centres undefined)	CAL PDZ FP-1 88.0
CCN(CC)C(=O)CSc1nc2c(sc(=S)n2-c2ccccc2)c(=O)n1-c1ccccc1OC	none
CC(C(=O)NC(C)(C)C)N(C(=O)CS(=O)CC(=O)Nc1ccc(F)cc1)c1ccccc1F (centres undefined)	CAL PDZ FP-1 33.2
Clc1ccc(-n2cc(COCc3ccccc3)nn2)cc1	none
O=S(=O)(c1ccc(Cl)cc1)N1CCSC1c1ccco1 (centres undefined)	CAL PDZ FP-1 164.4
Cc1ccc(C)c(N2CCN(CC3CCCCC3)CC2)c1	none (no result: CAL PDZ FP-1)
Cc1cc(C(=O)NCC(C)(C)N2CCOCC2)c(C)o1	none
COC(=O)[C@H](Cc1ccccc1)NC(=O)NC(C)CCc1ccccc1 (some centres undefined)	CAL PDZ FP-1 42.0 (no result: CAL PDZ FP-2)
Cc1ccc2nc(N3CCN(C)CC3)c(C=O)c(=O)n2c1	none (no result: CAL PDZ FP-2)
COc1ccc(OC)c(NC(=O)c2ccc(OC3CSC3)cc2)c1	CAL PDZ FP-1 55.2
COc1ccc(Oc2ccc(/C=C/C(=O)c3ccc(O)cc3)cc2[N+](=O)[O-])cc1	CAL PDZ FP-1 61.0
CCCN1CCC(NC(=O)Nc2ccc(OC)c(OC)c2)CC1	none
CCN1CCN(c2ccc(S(=O)(=O)N3CCOCC3)cc2NC(=O)c2cccc([N+](=O)[O-])c2)CC1	none
C/C(CC(=O)Nc1ccccc1Br)=N\NC(=O)C(=O)N1CCCC1	CAL PDZ FP-1 108.0
COc1ccc2cc(CNCCOCCOCCNCc3ccc4cc(OC)ccc4c3)ccc2c1	none (no result: A3A deaminase, A3G deaminase)
Brc1ccccc1-c1nnc2sc(-c3ccc4c(c3)OCCO4)nn12	none
COc1cccc(/C=C2\SC(=S)N(CCCC(=O)N3CCCCC3CCO)C2=O)c1 (centres undefined)	CAL PDZ FP-1 88.0
Cc1nc2[nH]c(=S)[nH]c(=O)c2nc1C	none (no result: A3A deaminase, A3G deaminase)
CCc1nn2c(=O)cc(COC(=O)c3ccc(SC)cc3OC)nc2s1	none
COc1cc(/C=C/C(=O)OCC(=O)c2ccc[nH]2)cc(OC)c1OC	CAL PDZ FP-1 40.0
CN(C)S(=O)(=O)c1ccc(C(=O)NC2CCCc3ccccc32)cc1 (centres undefined)	CAL PDZ FP-1 70.6 (no result: Keap1 Nrf2 FP)
CCCCCCCCOc1ccc(C2OC34CCCCC3C(C#N)(C#N)C2(C#N)C(=N)O4)cc1 (centres undefined)	Keap1 Nrf2 FP 27.6 (no result: CAL PDZ FP-1)
COC(=O)Cc1c(O)ccn(Cc2cccc3ccccc23)c1=O	none
COCCn1c(-c2ccc(F)cc2)nc2cccnc21	none
COc1cc(/C=N/NC(=O)CNc2n[nH]c(=O)[nH]c2=O)ccc1O	none
Cc1cc(NC(=O)CN(C)S(=O)(=O)c2cccc(Cl)c2)no1	CAL PDZ FP-1 112.5
COC(=O)c1ccc(CNCC(=O)Nc2ccc(C(=O)OC)cc2)cc1	none
COc1ccccc1NS(=O)(=O)c1ccc(/C=C/C(=O)O)cc1	none
CCC(=O)NCc1csc(-c2cccs2)n1	none
COc1ccc(N2C(=O)CCC(C(=O)N3CCCCC3)C2c2ccc(F)cc2)cc1 (centres undefined)	CAL PDZ FP-1 59.2
CCCCCC(=O)Nc1cc(S(=O)(=O)O)cc2cc(S(=O)(=O)O)cc(O)c12	C-LANA FP 113.8 (no result: A3A deaminase, A3G deaminase)
Cc1ccc(NC(=O)CCn2c(=O)oc3ccccc32)c(C)c1	CAL PDZ FP-1 48.5
CCN(CC)CCCn1c2c(c(SCC(=O)Nc3cccc4ccccc34)nc1=O)CCC2	none
Cc1cc(F)ccc1NC(=O)CCc1c(C)nn(-c2ccc(N3CCCCC3)nn2)c1C	CAL PDZ FP-1 80.3
C=CCn1c(NCCOC)nc2c1c(=O)n(C)c(=O)n2C	CAL PDZ FP-1 43.8
CCc1nnc(NC(=O)c2c(-c3ccccc3)noc2C)s1	none
O=C(CSc1nnc(CNC(=O)c2cccs2)o1)Nc1ccc(Br)cc1	CAL PDZ FP-1 43.6
CSc1cccc(NC(=O)CNC(=O)c2ccc3c(c2)OCO3)c1	CAL PDZ FP-1 61.1
Cc1ccc2c(c1)N(CCC(=O)NCc1ccco1)C(=O)CO2	none
COC(=O)Cc1c(O)ccn(Cc2ccccc2OC)c1=O	CAL PDZ FP-1 46.6
CN1/C(=C\C=N\O)C(C)(C)c2ccccc21	none
Cc1c(NC(=O)CSc2ccccc2C(=O)Nc2cccnc2)c(=O)n(-c2ccccc2)n1C	CAL PDZ FP-1 83.1
COc1cccc(NC(=O)c2cccc(N3C(=O)C4CCC(C)CC4C3=O)c2)c1 (centres undefined)	none (no result: CAL PDZ FP-1)
COc1ccc(C)cc1NC(=O)Cn1c(=O)oc2ccccc21	CAL PDZ FP-1 56.1

Bioassay records (PubChem)
